In ChEMBL document CHEMBL3877250, “Design, synthesis, and biological evaluation of (2E)-(2-oxo-1, 2-dihydro-3H-indol-3-ylidene)acetate derivatives as anti-proliferative agents through ROS-induced cell apoptosis” (Eur J Med Chem, 2016):

Legend:
[1] = Cytotoxicity against human HL60 cells assessed as growth inhibition at 20 uM after 72 hrs by CCK-8 assay; type: functional; details: HL-60, 72 h, read-out: GI
Method in brief: (§1)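 Cells kept in RPMI 1640 with 10% heat-inactivated fetal calf serum and 1% streptomycin/penicillin at 37 °C, 5% CO2. After compound exposure, CCK-8 was added and cells were incubated 4 h at 37 °C, then absorbance was read at 450 nm. Viability is relative to untreated cells (100%). IC50 comes from nonlinear regression, mean of three separate determinations. Single-concentration screen at 20 µM.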

[2] = Cytotoxicity against human SW480 cells assessed as growth inhibition at 20 uM after 72 hrs by CCK-8 assay; type: functional; details: SW480, 72 h, read-out: GI; method in brief: as §1
[3] = Cytotoxicity against human OVCAR3 cells assessed as growth inhibition at 20 uM after 72 hrs by CCK-8 assay; type: functional; details: OVCAR-3, 72 h, read-out: GI; method in brief: as §1
[4] = Antitumor activity against human HepG2 cells assessed as growth inhibition at 20 uM after 72 hrs by CCK-8 assay; type: functional; details: HepG2, 72 h, read-out: GI; method in brief: as §1
[5] = Cytotoxicity against human HCT116 cells assessed as growth inhibition at 20 uM after 72 hrs by CCK-8 assay; type: functional; details: HCT-116, 72 h, read-out: GI; method in brief: as §1
[6] = Cytotoxicity against human L02 cells assessed as growth inhibition at 20 uM after 72 hrs by CCK-8 assay; type: toxicity, cell-based; details: read-out: GI; method in brief: as §1
[7] = Cytotoxicity against human Saos2 cells assessed as growth inhibition at 20 uM after 72 hrs by CCK-8 assay; type: functional; details: SAOS-2, 72 h, read-out: GI; method in brief: as §1
[8] = Cytotoxicity against human MDA-MB-231 cells assessed as growth inhibition at 20 uM after 72 hrs by CCK-8 assay; type: functional; details: MDA-MB-231, 72 h, read-out: GI; method in brief: as §1
[9] = Cytotoxicity against human SK-BR-3 cells assessed as growth inhibition at 20 uM after 72 hrs by CCK-8 assay; type: functional; details: SK-BR-3, 72 h, read-out: GI; method in brief: as §1
[10] = Cytotoxicity against human HL60 cells after 72 hrs by CCK-8 assay; type: functional, cell-based; details: HL-60, 72 h; method in brief: as §1
[11] = Cytotoxicity against human L02 cells after 72 hrs by CCK-8 assay; type: toxicity, cell-based; method in brief: as §1
[12] = Cytotoxicity against human L02 cells; type: toxicity, cell-based

SMILES | inhibition of growth at 20 µM [1] | inhibition of growth at 20 µM [2] | inhibition of growth at 20 µM [3] | inhibition of growth at 20 µM [4] | inhibition of growth at 20 µM [5] | inhibition at 72 h, 20 µM [6] | inhibition of growth at 20 µM [7] | inhibition of growth at 20 µM [8] | inhibition of growth at 20 µM [9] | IC50 [10] | IC50 at 72 h [11] | IC50 [12]
CC(=O)O[C@H]1C(=O)[C@@]2(C)[C@H]([C@H](OC(=O)c3ccccc3)[C@]3(O)C[C@H](OC(=O)[C@H](O)[C@@H](NC(=O)c4ccccc4)c4ccccc4)C(C)=C1C3(C)C)[C@]1(OC(C)=O)CO[C@@H]1C[C@@H]2O [PACLITAXEL] | 71% | 76.4% | 58.5% | 89.4% | 88.9% | 61.5% | 77.4% | 85.1% | 72.1% |  |  | 
CC(C)(C)OC(=O)/C=C1/C(=O)Nc2ccc(OC(F)(F)F)cc21 | 95.9% | 77.8% | 59% | 88.4% | 87.7% | 61.3% | 80.1% | 86.9% | 88.1% | 4.48 µM | 4.04 µM | 
CC(C)(C)OC(=O)CC1C(=O)Nc2ccccc21 (stereo not drawn) | 0.5% | 8.8% | 6.4% | 1.2% | 1.7% | 0.1% | 1.5% | 3.7% | 22.6% | > 100 µM | > 100 µM | 
CN1C(=O)/C(=C/C(=O)O)c2ccccc21 |  |  |  |  |  |  |  |  |  | 83.7 µM |  | 
CCN(CC)CCNC(=O)c1c(C)[nH]c(/C=C2\C(=O)Nc3ccc(F)cc32)c1C [SUNITINIB] |  |  |  |  |  |  |  |  |  | 4.95 µM | 4.62 µM | 
CC(C)(C)OC(=O)/C=C1/C(=O)Nc2c(Cl)cccc21 | 93.7% | 78% | 59.3% | 88.1% | 89.5% | 64% | 82.4% | 87.4% | 88.2% | 6.12 µM | 4.8 µM | 
CC(C)c1ccc2c(c1)/C(=C\C(=O)OC(C)(C)C)C(=O)N2 | 94.4% | 78.5% | 59.7% | 90.5% | 89.4% | 63.8% | 82.8% | 87.7% | 88.5% | 5.29 µM | 3.36 µM | 
COC(=O)CC1C(=O)Nc2ccccc21 (stereo not drawn) |  |  |  |  |  |  |  |  |  | 114 µM | > 100 µM | 
COc1cccc2c1NC(=O)/C2=C/C(=O)OC(C)(C)C | 84.2% | 77.8% | 57.1% | 87.3% | 87.6% | 61.6% | 81.1% | 86.7% | 87.7% | 9.68 µM |  | 
CCOC(=O)/C=C1\C(=O)Nc2ccccc21 |  |  |  |  |  |  |  |  |  | > 100 µM |  | 
Cc1c(Cl)ccc2c1NC(=O)/C2=C/C(=O)OC(C)(C)C | 82.9% | 77.2% | 57.4% | 69.7% | 89.9% | 64.3% | 82.6% | 87.3% | 87.9% | 3.64 µM | 6.26 µM | 
CC(C)(C)OC(=O)/C=C1/C(=O)N(Cc2ccccc2)c2ccccc21 | 91.7% | 78.4% | 58.9% | 88% | 87.9% | 62% | 82.1% | 87.1% | 88% | 13.8 µM | 5.03 µM | 
CN1C(=O)C(CC(=O)OC(C)(C)C)c2ccccc21 (stereo not drawn) |  |  |  |  |  |  |  |  |  | 93.1 µM | > 100 µM | 
CN1C(=O)/C(=C/C(=O)OC(C)(C)C)c2ccccc21 | 94.7% | 77.8% | 57.1% | 88.4% | 87.5% | 61.4% | 81.9% | 86.6% | 87.6% | 2.76 µM | 4.32 µM | 12.2 µM
CC(C)(C)OC(=O)/C=C1/C(=O)Nc2ccc([N+](=O)[O-])cc21 | 86.6% | 77.9% | 55.6% | 88.2% | 88.1% | 62% | 82.8% | 86.9% | 87.9% | 9.86 µM | 3.82 µM | 
COc1ccc2c(c1)/C(=C\C(=O)OC(C)(C)C)C(=O)N2 | 94.2% | 78.7% | 59% | 90.1% | 89.6% | 63.7% | 82% | 87.6% | 87.7% | 6.19 µM | 3.82 µM | 
CN1C(=O)/C(=C/C(=O)Oc2ccc3ccccc3c2)c2ccccc21 |  |  |  |  |  |  |  |  |  | 23.8 µM | 46.6 µM | 
O=C(O)/C=C1/C(=O)Nc2ccccc21 | 0.9% | 6.4% | 13.4% | 3% | -0.7% | 3.3% | 8.9% | 1% | 17.9% | > 100 µM | > 100 µM | 
CNC(=O)/C=C1/C(=O)N(C)c2ccccc21 |  |  |  |  |  |  |  |  |  | 10.7 µM | 19.1 µM | 
COC(=O)/C=C1/C(=O)Nc2ccccc21 | 81.5% | 78.1% | 54.4% | 88% | 87% | 61.5% | 78.6% | 86.8% | 86.7% | 4.18 µM | 7.05 µM | 
CN1C(=O)/C(=C/C(=O)Oc2ccc(Cl)cc2)c2ccccc21 |  |  |  |  |  |  |  |  |  | 12.2 µM |  | 
CC(C)(C)OC(=O)CC1C(=O)Nc2ccc(Cl)cc21 (stereo not drawn) |  |  |  |  |  |  |  |  |  | 81.1 µM |  | 
Cc1ccc2c(c1)/C(=C\C(=O)OC(C)(C)C)C(=O)N2 | 94.6% | 79% | 59.5% | 90.3% | 89.4% | 63.9% | 83.7% | 87.8% | 88% | 5 µM | 2.68 µM | 
COc1ccc(OC(=O)/C=C2/C(=O)N(C)c3ccccc32)cc1 |  |  |  |  |  |  |  |  |  | 10.6 µM | 23.5 µM | 
CCCCc1ccc2c(c1)/C(=C\C(=O)OC(C)(C)C)C(=O)N2 | 94.7% | 78.3% | 60.2% | 90.3% | 89% | 63.7% | 84.2% | 87.7% | 87.8% | 6.19 µM | 4.4 µM | 
CCOC(=O)/C=C1/C(=O)Nc2ccccc21 | 77.7% | 78.3% | 57.3% | 90.2% | 89.3% | 63.9% | 81.4% | 86.9% | 85.5% | 4.83 µM | 4.23 µM | 
CN1C(=O)/C(=C/C(=O)Oc2ccccc2)c2ccccc21 |  |  |  |  |  |  |  |  |  | 10.2 µM | 22.7 µM | 
COc1ccc2c(c1)NC(=O)/C2=C/C(=O)OC(C)(C)C | 91.6% | 78.8% | 57.9% | 88.3% | 89.5% | 63.6% | 83.2% | 87.1% | 87% | 9.15 µM | 4.34 µM | 
